# In ChEMBL document CHEMBL4373710, “DNA Structural Alteration Leading to Antibacterial Properties of 6-Nitroquinoxaline Derivatives” (J Med Chem, 2019):
# Calls of active or inactive are those of the source. The calls are words filed in the database; no cut-off is given here.
# How the values were obtained:
# Staphylococcus aureus [1] = experiment: Disruption of preformed biofilm in Staphylococcus aureus at 4 times MIC measured after 12 hrs by crystal violet staining based light microscopic analysis; type: functional
# How it was run: (§1)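 Planktonic cells washed off; 1% crystal violet 10 min, solubilised in 30% acetic acid, A550 read; wells also imaged at 20X by light microscopy.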
# HEK293 [2] = experiment: Cytotoxicity against HEK293 cells measured after 24 hrs by MTT assay; type: cell-based; settings: Homo sapiens, HEK293, 24 h
# How it was run: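 HEK 293 cells, 4000/well, seeded overnight in DMEM + 10% FBS at 37°C in CO2; compound dose series for 24 h (final DMSO <0.5%, DMSO-only control). MTT at 1 mg/mL final for 3 h, formazan dissolved in DMSO, absorbance 595 nm; IC50 from triplicate OD data.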
# Staphylococcus aureus [3] = experiment: Induction of morphological changes in Staphylococcus aureus assessed as changed population at 5 uM measured after 2 hrs by flow cytometric analysis (reference value: 5.71%); type: functional
# Staphylococcus aureus [4] = experiment: Disruption of preformed biofilm in Staphylococcus aureus at MIC measured after 12 hrs by crystal violet staining based light microscopic analysis; type: functional, organism-based; how it was run: as §1
# DNA [5] = experiment: Binding affinity to Staphylococcus aureus DNA assessed as change in B-DNA structure by circular dichroism method; type: nucleic-acid assay
# How it was run: (§2)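 Genomic DNA isolated from overnight cultures of each strain. Titrated with compound from 15 to 60 µM in a 10 mm quartz cuvette. CD spectra recorded from 230 to 500 nm at 100 nm/min; ellipticity followed at 320 nm.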
# Staphylococcus aureus [6] = experiment: Inhibition of DNA synthesis in Staphylococcus aureus at 3.5 uM measured after 1 hr by BrdU incorporation assay; type: functional, organism-based
# How it was run: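 Log-phase S. aureus (10^5–10^6 CFU/mL) exposed to 3.5 µM for 1 h at 37°C, then BrdU pulse for 30 min; fixed in paraformaldehyde, permeabilised (Triton X-100/lysostaphin), DNA denatured in 2N HCl, stained with FITC anti-BrdU antibody, confocal imaging.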
# Staphylococcus aureus [7] = experiment: Induction of morphological changes in Staphylococcus aureus assessed as cell aggregation at 3.5 to 5 uM by atomic force microscopic analysis; type: functional, organism-based
# Staphylococcus aureus [8] = experiment: Disruption of cell membrane in Staphylococcus aureus assessed as accumulation of propidium iodide positive cells at 5 uM by flow cytometric analysis (reference value: 1.7%); type: functional
# [9] = test system: Pseudarthrobacter chlorophenolicus; experiment: Binding affinity to Arthrobacter chlorophenolicus DNA assessed as change in B-DNA structure by circular dichroism method; how it was run: as §2
# DNA [10] = experiment: Binding affinity to Escherichia coli pBR322 DNA assessed as height of DNA at 0.5:1 to 3:1 compound to DNA ratio by atomic force microscopic analysis; type: nucleic-acid assay
# How it was run: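 Supercoiled pBR322 plasmid treated with compound at [compound]:[DNA bp] ratios of 0.5:1, 1:1, 1.5:1, 2:1 and 3:1. Imaged by atomic force microscopy, with DNA height measured and compared against untreated plasmid.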
# Calf thymus DNA = experiment: Binding affinity to calf thymus DNA assessed as appearance of induced CD at […] by circular dichroism method; type: nucleic-acid assay; settings: Bos taurus
# DNA [11] = experiment: Binding affinity to Staphylococcus aureus DNA assessed as transition of local to global DNA at 1:1 to 3:1 compound to DNA ratio by atomic force microscopic analysis; type: nucleic-acid assay
# How it was run: (§3)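 Isolated S. aureus genomic DNA (2.8 Mbp) treated with compound at increasing [compound]:[DNA bp] ratios, up to 3:1. Imaged by atomic force microscopy against untreated DNA.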
# [12] = test system: Poly(dA-dT)oligonucleotide; experiment: Binding affinity to poly(dA-dT) DNA (unknown origin) assessed as change in B-DNA structure up to 6:1 compound to DNA ratio by circular dichroism method; type: nucleic-acid assay
# How it was run: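 Poly(dA-dT)·poly(dA-dT) or poly(dG-dC)·poly(dG-dC) held at 10 µM. Titrated with compound from 20 to 60 µM and followed by circular dichroism for change in the B-DNA band and appearance of induced CD.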
# Staphylococcus aureus [13] = experiment: Induction of DNA fragmentation in Staphylococcus aureus at 3.5 uM by EtBr staining based confocal laser scanning fluorescence microscopic analysis; type: functional, organism-based
# DNA [14] = experiment: Inhibition of ethidium bromide binding to Staphylococcus aureus DNA at 37 degC by fluorescence assay; type: nucleic-acid assay
# How it was run: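 S. aureus genomic DNA (10 µM) with EtBr (5 µM) in 10 mM NaP pH 7, 10 mM NaCl and 1% DMSO, at 25 and 37 °C. Titrated with compound from 2.5 to 100 µM. Excitation 480 nm, emission scanned 520–700 nm, corrected for inner filter. Stern–Volmer analysis, triplicates. Variants: pH 6–8, or NaCl raised to 50 and 200 mM.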
# Staphylococcus aureus [15] = experiment: Induction of morphological changes in Staphylococcus aureus assessed as changed population at 3.5 uM measured after 2 hrs by flow cytometric analysis (reference value: 5.71%); type: functional
# Staphylococcus aureus [16] = experiment: Antibacterial activity against Staphylococcus aureus MTCC737 measured after 6 hrs by broth microdilution assay; type: functional; settings: MTCC737, 6 h
# How it was run: (§4)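 Broth microdilution per CLSI; 5×10^5 cfu/mL bacteria in LB broth; compounds from DMSO stocks, final DMSO under 0.6%, with DMSO control. Plates incubated at the strain's recommended growth temperature and time; growth read as OD600.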
# DNA [17] = experiment: Binding affinity to DNA isolated from HEK293 cells assessed as change in ellipticity at 262 nm at 15 to 180 uM by circular dichroism method; type: ADME, cell-free; settings: human
# [18] = test system: Staphylococcus epidermidis; experiment: Antibacterial activity against Staphylococcus epidermidis MTCC3615 by broth microdilution assay; type: functional; how it was run: as §4
# Staphylococcus aureus [19] = experiment: Induction of morphological changes in Staphylococcus aureus assessed as change in microbe length at 5 uM by atomic force microscopic analysis (reference value: 1.37 +/- 0.09 micrometer); type: functional
# DNA [20] = experiment: Binding affinity to Staphylococcus aureus DNA assessed as relaxation of DNA strand at 1:1 compound to DNA ratio by atomic force microscopic analysis; type: nucleic-acid assay; how it was run: as §3
# Staphylococcus aureus [21] = experiment: Induction of morphological changes in Staphylococcus aureus assessed as unchanged population at 7.5 uM measured after 2 hrs by flow cytometric analysis (reference value: 90.4%); type: functional
# Escherichia coli = experiment: Disruption of membrane integrity in Escherichia coli assessed as increase in extracellular ALK level at 3.5 to 5 uM measured after 2 hrs by PLP substrate based assay
# DNA [22] = experiment: Inhibition of ethidium bromide binding to Staphylococcus aureus DNA by fluorescence assay; type: nucleic-acid assay
# How it was run: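 Fluorescence intercalator displacement: S. aureus genomic DNA 10 µM plus EtBr 5 µM in 10 mM NaP pH 7, 10 mM NaCl, 1% DMSO, at 25 and 37 °C; titrated with 2.5–100 µM compound. Excitation 480 nm, emission 520–700 nm, inner-filter corrected, triplicates; Stern–Volmer analysis, F0/F = 1 + Ksv[Q].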
# HEK293 [23] = experiment: Induction of DNA damage in HEK293 cells at 15 uM by TUNEL staining based confocal laser scanning fluorescence microscopic analysis; type: cell-based; settings: human, hek293, 15 µM
# How it was run: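 TUNEL in HEK 293 cells treated with 15 µM or 0.5% DMSO control; TdT incorporation of fluorescent nucleotides at strand-break 3′-OH ends, confocal imaging at 60X.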
smiles,measurement,setting,value
CN(C)CCCNc1nc2cc([N+](=O)[O-])ccc2nc1NCc1ccc(C(F)(F)F)cc1,Activity,Staphylococcus aureus [1],100%
same,IC50,HEK293 [2],5.66 µg/mL
same,Activity,Staphylococcus aureus [3],14.6%
same,Activity,Staphylococcus aureus [4],Active
same,Activity,DNA [5],Dose-dependent effect
same,inhibition,Staphylococcus aureus [6],Active
same,Activity,Staphylococcus aureus [7],Active
same,Activity,Staphylococcus aureus [8],20.4%
same,Activity,[9],Dose-dependent effect
same,Activity,DNA [10],0.32 to 1.3 nm
same,Activity,Calf thymus DNA,Dose-dependent effect
same,Activity,DNA [11],Active
same,Activity,[12],inactive
same,Activity,Staphylococcus aureus [13],Active
same,inhibition,DNA [14],Active
same,Activity,Staphylococcus aureus [15],10.2%
same,MIC,Staphylococcus aureus [16],1.79 µg/mL
same,Activity,DNA [17],Active
same,MIC,[18],2.24 µg/mL
same,Activity,Staphylococcus aureus [19],2.36 um
same,Activity,DNA [20],Active
same,Activity,Staphylococcus aureus [21],81%
same,Activity,Escherichia coli,Active
same,inhibition,DNA [22],Dose-dependent effect
same,Activity,HEK293 [23],Toxic
